Tests used:
[1] = molecular target: Sphingosine 1-phosphate receptor 2 (Homo sapiens, UniProt O95136); assay: Agonist activity at human S1P2 expressed in CHO-K1 cells coexpressing Gq/i5 assessed as intracellular calcium release by fluorimetry; assay type: functional, cell-based
In short: (§1)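 CHO-K1 cells expressing the human S1P receptor subtype plus chimeric Gq/i5; Ca2+ mobilization measured; efficacy relative to S1P at 0.20 μM; compounds not reaching >10% of control activity reported as > highest concentration tested.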

[2] = molecular target: Sphingosine 1-phosphate receptor 3 (Homo sapiens, UniProt Q99500); assay: Agonist activity at human S1P3 expressed in CHO-K1 cells coexpressing Gq/i5 assessed as intracellular calcium release by fluorimetry; assay type: functional, cell-based; in short: as §1
[3] = molecular target: T1, Sphingosine 1-phosphate receptor 4 (Homo sapiens, UniProt O95977); assay: Agonist activity at human S1P4 expressed in CHO-K1 cells coexpressing Gq/i5 assessed as calcium mobilization-induced bioluminescence change after measured for 90 secs by fluorimetry; assay type: functional, cell-based
T1 sequence (O95977 whole entry): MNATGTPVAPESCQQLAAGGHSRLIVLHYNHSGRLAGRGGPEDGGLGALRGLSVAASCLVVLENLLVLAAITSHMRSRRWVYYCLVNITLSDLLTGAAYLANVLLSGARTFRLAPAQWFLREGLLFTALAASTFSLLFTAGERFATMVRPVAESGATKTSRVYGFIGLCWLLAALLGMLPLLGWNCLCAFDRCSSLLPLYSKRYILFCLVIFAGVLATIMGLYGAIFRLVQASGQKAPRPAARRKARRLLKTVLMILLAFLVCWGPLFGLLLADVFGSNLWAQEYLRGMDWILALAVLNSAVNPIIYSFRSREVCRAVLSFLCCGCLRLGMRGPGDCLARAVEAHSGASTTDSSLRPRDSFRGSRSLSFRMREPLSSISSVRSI

[4] = molecular target: T2, Sphingosine 1-phosphate receptor 5 (Homo sapiens, UniProt Q9H228); assay: Agonist activity at human S1P5 expressed in CHO-K1 cells coexpressing Gq/i5 assessed as calcium mobilization-induced bioluminescence change measured for 90 secs by fluorimetry; assay type: functional, cell-based; in short: as §1
[5] = molecular target: T2, Sphingosine 1-phosphate receptor 5; assay: Agonist activity at human S1P5 expressed in CHO-K1 cells coexpressing Gq/i5 assessed as calcium mobilization-induced bioluminescence change measured for 90 secs by fluorimetry relative to S1P; assay type: functional, cell-based; in short: as §1
[6] = Clearance in Sprague-Dawley rat at 1 mg/kg, iv; assay type: ADME, organism-based; set-up: dose 1 mg/kg, route intravenous; conditions: in vivo
[7] = Volume of distribution at steady state in Sprague-Dawley rat at 1 mg/kg, iv; assay type: ADME, organism-based; set-up: dose 1 mg/kg, route intravenous; conditions: in vivo, read-out: Vdss
[8] = Half life in Sprague-Dawley rat at 1 mg/kg, iv; assay type: ADME, organism-based; set-up: dose 1 mg/kg, route intravenous; conditions: in vivo
[9] = AUC (0 to 48 hrs) in Sprague-Dawley rat at 1 mg/kg, iv; assay type: ADME, organism-based; set-up: time < 48 hr, dose 1 mg/kg, route intravenous; conditions: plasma
[10] = AUC (0 to 48 hrs) in Sprague-Dawley rat at 3 mg/kg, po; assay type: ADME, organism-based; set-up: time < 48 hr, dose 3 mg/kg, route oral; conditions: plasma
[11] = Bioavailability in Sprague-Dawley rat at 3 mg/kg, po and 1 mg/kg, iv; assay type: ADME, organism-based; conditions: in vivo
Rattus norvegicus [12] = assay: AUC (0 to 48 hrs) in Sprague-Dawley rat at 100 mg/kg, po; assay type: ADME, organism-based, Plasma; set-up: time < 48 hr, dose 100 mg/kg, route oral; conditions: in vivo
[13] = Plasma concentration in Lewis rat at 0.3 mg/kg, po at 24 hrs; assay type: ADME, organism-based; set-up: dose 0.3 mg/kg, route oral
In short: (§2)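 Female Lewis rats dosed orally once at 0.30, 1.0 or 3.0 mg/kg (N = 5; 3.0 mg/kg group N = 3) in 20% HPBCD, 1% HPMC, 1% pluronic F68, pH 2.1 with MSA; blood lymphocytes and plasma concentration at 24 h; ANOVA/Dunnett's vs vehicle.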

[14] = Plasma concentration in Lewis rat at 3 mg/kg, po at 24 hrs; assay type: ADME, organism-based; set-up: dose 3 mg/kg, route oral; in short: as §2
Rattus norvegicus [15] = assay: Immunosuppressive activity in po dosed Lewis rat assessed as change in peripheral lymphocyte count after 24 hrs relative to vehicle treated control; assay type: functional, organism-based; in short: as §2
Rattus norvegicus [16] = assay: Immunosuppressive activity in po dosed Lewis rat assessed as change in peripheral lymphocyte count at 3 mg/kg, po after 24 hrs relative to vehicle treated control; assay type: functional; in short: as §2
[17] = molecular target: Voltage-gated inwardly rectifying potassium channel KCNH2 (Homo sapiens, UniProt Q12809); assay: Inhibition of human ERG
Cytochrome P450 2D6 = Cytochrome P450 2D6 (Homo sapiens, UniProt P10635); assay: Inhibition of human CYP2D6; assay type: ADME
PXR (NR1I2) = molecular target: T3, PXR (NR1I2) (Homo sapiens, UniProt O75469); assay: Induction of human PXR at 10 uM relative to control; conditions: read-out: Activity
T3 sequence (O75469 whole entry): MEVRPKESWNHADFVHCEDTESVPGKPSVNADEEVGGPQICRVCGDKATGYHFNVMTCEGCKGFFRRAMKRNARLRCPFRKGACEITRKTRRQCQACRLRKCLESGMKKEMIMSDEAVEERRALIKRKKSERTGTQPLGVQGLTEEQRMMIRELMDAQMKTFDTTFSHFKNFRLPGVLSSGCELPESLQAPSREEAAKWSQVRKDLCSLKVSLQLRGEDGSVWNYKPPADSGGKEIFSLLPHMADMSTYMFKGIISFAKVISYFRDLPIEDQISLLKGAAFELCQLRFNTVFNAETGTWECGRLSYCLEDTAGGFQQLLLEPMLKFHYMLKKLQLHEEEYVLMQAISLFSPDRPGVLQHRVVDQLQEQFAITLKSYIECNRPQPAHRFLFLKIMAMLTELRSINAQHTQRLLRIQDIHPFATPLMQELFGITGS

Rattus norvegicus [18] = assay: Toxicity in Sprague-Dawley rat assessed as mortality at 50 mg/kg, po administered qd for 4 days; assay type: organism-based; set-up: dose 50 mg/kg, route oral; conditions: in vivo, 96 h
In short: (§3)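 Male Sprague-Dawley rats, N = 3/group, dosed orally once daily for 4 days at 50 or 200 mg/kg. Endpoints were mortality, clinical signs, body weight, and clinical chemistry including total bilirubin and cholesterol.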

Rattus norvegicus [19] = assay: Toxicity in Sprague-Dawley rat assessed as clinical signs at 50 mg/kg, po administered qd for 4 days; assay type: organism-based; set-up: dose 50 mg/kg, route oral; conditions: in vivo, 96 h; in short: as §3
Rattus norvegicus [20] = assay: Toxicity in Sprague-Dawley rat assessed as weight loss at 50 mg/kg, po administered qd for 4 days; assay type: organism-based; set-up: dose 50 mg/kg, route oral; conditions: in vivo, 96 h; in short: as §3
Rattus norvegicus [21] = assay: Toxicity in Sprague-Dawley rat assessed as mortality at 200 mg/kg, po administered qd for 4 days; assay type: organism-based; set-up: dose 200 mg/kg, route oral; conditions: in vivo, 96 h; in short: as §3
Rattus norvegicus [22] = assay: Toxicity in Sprague-Dawley rat assessed as adverse clinical signs at 200 mg/kg, po administered qd for 4 days; assay type: organism-based; set-up: dose 200 mg/kg, route oral; conditions: in vivo, 96 h; in short: as §3
Rattus norvegicus [23] = assay: Toxicity in Sprague-Dawley rat assessed as weight loss at 200 mg/kg, po administered qd for 4 days; assay type: organism-based; set-up: dose 200 mg/kg, route oral; conditions: in vivo, 96 h; in short: as §3
Rattus norvegicus [24] = assay: Toxicity in Sprague-Dawley rat assessed as increase in bilirubin level at 50 mg/kg, po administered qd for 4 days; assay type: organism-based; set-up: dose 50 mg/kg, route oral; conditions: in vivo, 96 h; in short: as §3
Rattus norvegicus [25] = assay: Toxicity in Sprague-Dawley rat assessed as increase in bilirubin level at 200 mg/kg, po administered qd for 4 days; assay type: organism-based; set-up: dose 200 mg/kg, route oral; conditions: in vivo, 96 h; in short: as §3
Rattus norvegicus [26] = assay: Toxicity in Sprague-Dawley rat assessed as increase in cholesterol level at 200 mg/kg, po administered qd for 4 days; assay type: organism-based; set-up: dose 200 mg/kg, route oral; conditions: in vivo, 96 h; in short: as §3
[27] = molecular target: Sphingosine 1-phosphate receptor 1 (Homo sapiens, UniProt P21453); assay: Agonist activity at human S1P1 expressed in U2OS cells coexpressing eGFP assessed as receptor internalization after 1 hr by microscopic analysis relative to 1-(4-(6-benzylbenzofuran-2-yl)-3-fluorobenzyl)azetidine-3-carboxylic acid; assay type: functional, cell-based
In short: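 Human S1P1–eGFP fusion protein expressed in U2OS cells; agonism read as receptor internalization; EC50 derived, efficacy expressed relative to 1-(4-(6-benzylbenzofuran-2-yl)-3-fluorobenzyl)azetidine-3-carboxylic acid at 1.0 μM.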

[28] = Intrinsic clearance in rat liver microsomes after 30 mins; assay type: ADME, Microsome; conditions: read-out: CLH
Rattus norvegicus [29] = assay: Immunosuppressive activity in Lewis rat assessed as change in peripheral lymphocyte count at 1 mg/kg, po after 24 hrs relative to vehicle treated control; assay type: functional
In short: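 Female Lewis rats (N = 5/group) given one oral dose of 1 mg/kg (20% captisol, 1% HPMC, 1% pluronic F68, pH 2.1 with MSA); blood lymphocyte count and total plasma compound measured at 24 h; POC vs vehicle, ANOVA/Dunnett's test.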

[30] = Plasma protein binding in Sprague-Dawley rat in vitro by ultracentrifugation; conditions: read-out: PPB (converted)

T2 sequence (Q9H228 whole entry): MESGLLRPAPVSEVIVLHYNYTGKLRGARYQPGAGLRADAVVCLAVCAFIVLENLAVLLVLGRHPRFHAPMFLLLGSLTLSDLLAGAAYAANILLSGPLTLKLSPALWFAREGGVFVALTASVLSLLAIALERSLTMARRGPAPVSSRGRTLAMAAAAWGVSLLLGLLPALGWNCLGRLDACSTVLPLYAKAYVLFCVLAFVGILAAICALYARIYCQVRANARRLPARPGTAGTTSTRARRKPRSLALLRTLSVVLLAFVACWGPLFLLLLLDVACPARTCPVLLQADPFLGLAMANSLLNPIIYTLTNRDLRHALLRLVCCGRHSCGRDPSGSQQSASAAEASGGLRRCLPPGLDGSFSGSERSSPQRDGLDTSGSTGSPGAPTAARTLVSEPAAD
Voltage-gated inwardly rectifying potassium channel KCNH2, sequence (Q12809 whole entry): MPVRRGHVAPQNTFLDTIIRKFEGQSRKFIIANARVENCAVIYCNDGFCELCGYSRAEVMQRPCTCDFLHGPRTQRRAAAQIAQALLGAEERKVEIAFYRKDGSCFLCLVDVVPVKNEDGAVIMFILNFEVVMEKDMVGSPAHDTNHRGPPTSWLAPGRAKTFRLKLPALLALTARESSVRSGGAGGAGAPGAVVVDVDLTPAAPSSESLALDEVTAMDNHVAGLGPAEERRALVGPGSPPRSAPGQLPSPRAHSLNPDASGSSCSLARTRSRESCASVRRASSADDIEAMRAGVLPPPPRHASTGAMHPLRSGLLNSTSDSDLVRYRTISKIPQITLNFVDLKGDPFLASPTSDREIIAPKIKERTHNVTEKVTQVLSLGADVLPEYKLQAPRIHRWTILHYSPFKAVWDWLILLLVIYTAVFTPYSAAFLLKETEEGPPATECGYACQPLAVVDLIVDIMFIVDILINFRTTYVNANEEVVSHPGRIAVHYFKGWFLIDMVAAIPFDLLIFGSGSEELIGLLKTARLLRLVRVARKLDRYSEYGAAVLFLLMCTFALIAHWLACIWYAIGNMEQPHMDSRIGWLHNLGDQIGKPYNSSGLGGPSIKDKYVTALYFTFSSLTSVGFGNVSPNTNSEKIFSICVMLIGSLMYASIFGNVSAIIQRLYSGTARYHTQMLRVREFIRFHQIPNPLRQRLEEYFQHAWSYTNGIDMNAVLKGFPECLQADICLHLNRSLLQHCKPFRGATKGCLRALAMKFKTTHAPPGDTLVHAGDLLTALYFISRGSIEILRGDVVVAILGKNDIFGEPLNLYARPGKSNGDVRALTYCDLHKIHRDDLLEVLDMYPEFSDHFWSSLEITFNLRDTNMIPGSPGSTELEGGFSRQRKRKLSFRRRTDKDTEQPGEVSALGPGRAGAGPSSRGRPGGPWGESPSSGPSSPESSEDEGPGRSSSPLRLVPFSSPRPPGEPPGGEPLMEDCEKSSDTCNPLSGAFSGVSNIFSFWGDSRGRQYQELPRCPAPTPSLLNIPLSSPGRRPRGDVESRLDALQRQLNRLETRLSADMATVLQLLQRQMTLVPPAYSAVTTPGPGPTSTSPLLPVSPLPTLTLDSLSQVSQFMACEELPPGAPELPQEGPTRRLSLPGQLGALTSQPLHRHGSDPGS
Sphingosine 1-phosphate receptor 2, sequence (O95136 whole entry): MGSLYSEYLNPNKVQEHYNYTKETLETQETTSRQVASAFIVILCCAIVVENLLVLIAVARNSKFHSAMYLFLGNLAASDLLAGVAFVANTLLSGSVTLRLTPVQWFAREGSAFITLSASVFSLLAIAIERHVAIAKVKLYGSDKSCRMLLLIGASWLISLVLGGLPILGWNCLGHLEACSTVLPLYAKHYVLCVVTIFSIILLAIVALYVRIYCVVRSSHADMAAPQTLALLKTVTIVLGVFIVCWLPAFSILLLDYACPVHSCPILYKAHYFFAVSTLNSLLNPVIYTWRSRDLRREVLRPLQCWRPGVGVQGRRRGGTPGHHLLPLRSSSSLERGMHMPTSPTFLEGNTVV
Sphingosine 1-phosphate receptor 1, sequence (P21453 whole entry, the tested form may be a part): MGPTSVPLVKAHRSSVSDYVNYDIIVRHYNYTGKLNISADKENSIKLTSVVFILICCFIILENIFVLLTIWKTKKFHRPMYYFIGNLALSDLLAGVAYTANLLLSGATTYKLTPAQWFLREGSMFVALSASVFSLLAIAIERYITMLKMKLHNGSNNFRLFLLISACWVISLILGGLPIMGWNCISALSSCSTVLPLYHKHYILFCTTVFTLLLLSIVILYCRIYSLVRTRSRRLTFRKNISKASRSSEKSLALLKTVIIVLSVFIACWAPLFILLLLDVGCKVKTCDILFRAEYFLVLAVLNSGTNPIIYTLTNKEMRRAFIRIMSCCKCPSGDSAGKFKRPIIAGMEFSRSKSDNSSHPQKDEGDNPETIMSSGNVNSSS
Cytochrome P450 2D6, sequence (P10635 whole entry): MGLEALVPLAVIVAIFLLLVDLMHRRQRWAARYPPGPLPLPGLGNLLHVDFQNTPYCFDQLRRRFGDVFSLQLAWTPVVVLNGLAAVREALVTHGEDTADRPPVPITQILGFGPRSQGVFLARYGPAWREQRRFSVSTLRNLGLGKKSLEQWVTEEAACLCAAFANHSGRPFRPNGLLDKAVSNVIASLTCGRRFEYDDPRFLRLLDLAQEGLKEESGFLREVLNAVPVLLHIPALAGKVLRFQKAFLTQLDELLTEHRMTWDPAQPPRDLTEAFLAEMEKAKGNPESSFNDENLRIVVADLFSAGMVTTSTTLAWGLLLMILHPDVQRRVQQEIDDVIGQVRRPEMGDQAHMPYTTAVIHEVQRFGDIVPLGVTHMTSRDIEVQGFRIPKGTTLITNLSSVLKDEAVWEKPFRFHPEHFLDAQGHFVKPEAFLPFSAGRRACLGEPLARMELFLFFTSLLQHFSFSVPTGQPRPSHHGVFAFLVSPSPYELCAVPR
Sphingosine 1-phosphate receptor 3, sequence (Q99500 whole entry): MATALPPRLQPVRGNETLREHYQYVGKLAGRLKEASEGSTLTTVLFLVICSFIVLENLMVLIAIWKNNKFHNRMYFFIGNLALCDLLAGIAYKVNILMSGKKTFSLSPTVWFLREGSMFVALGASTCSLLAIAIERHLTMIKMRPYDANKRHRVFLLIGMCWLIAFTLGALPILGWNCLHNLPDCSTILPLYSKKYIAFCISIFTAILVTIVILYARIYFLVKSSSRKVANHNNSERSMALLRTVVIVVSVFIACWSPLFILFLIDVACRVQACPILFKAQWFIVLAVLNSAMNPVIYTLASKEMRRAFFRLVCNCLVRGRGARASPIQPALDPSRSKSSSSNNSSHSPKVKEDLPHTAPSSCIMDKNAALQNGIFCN

In the case of `COc1ccncc1C(=O)NC(=O)Nc1ccc(-c2ccccc2)c(C(F)(F)F)c1`, the EC50 [1] is reported as > 25 µM, the EC50 [2] is reported as > 25 µM and the EC50 [3] is reported as > 50 µM. For the same compound, the EC50 [4] was 4.3 µM, the Efficacy [5] was 58% and the clearance [6] was 4.17 mL/min/kg. It also gave a Vd [7] of 6.3 L/kg, a half-life [8] of 19 h and an AUC(0-t) at 48 h [9] of 3400 ng·h/mL. It also gave an AUC(0-t) at 48 h [10] of 13000 ng·h/mL, a bioavailability [11] of 140% and an AUC (Rattus norvegicus [12]) of 350000 ng·h/mL. For the same compound, the concentration at 24 h [13] was 17 ng/mL, the concentration at 24 h [14] was 160 ng/mL and the Activity (Rattus norvegicus [15]) was “Dose-dependent effect”. For the same compound, the Activity (Rattus norvegicus [16]) was 81%, the IC50 [17] was > 10 µM and the IC50 (Cytochrome P450 2D6) was > 30 µM. For the same compound, the activity at 10 µM (PXR (NR1I2)) was 3.7%, the Activity (Rattus norvegicus [18]) was “Non-toxic” and the Activity (Rattus norvegicus [19]) was “Non-toxic”. The Activity (Rattus norvegicus [20]) was “Non-toxic”, the Activity (Rattus norvegicus [21]) was “Non-toxic” and the Activity (Rattus norvegicus [22]) was “Non-toxic”. For the same compound, the Activity (Rattus norvegicus [23]) was “Non-toxic”, the Activity (Rattus norvegicus [24]) was “Toxic” and the Activity (Rattus norvegicus [25]) was “Toxic”. For the same compound, the Activity (Rattus norvegicus [26]) was “Toxic”, the Efficacy [27] was 96% and the microsomal CLint [28] was < 14 µL/min/mg. It also gave an Activity (Rattus norvegicus [29]) of -67% and a fraction unbound [30] of 0.05.

From ChEMBL document CHEMBL2016555, “4-Methoxy-N-[2-(trifluoromethyl)biphenyl-4-ylcarbamoyl]nicotinamide: A Potent and Selective Agonist of S1P1” (ACS Med Chem Lett, 2011)
